Active and inactive are the calls of the source. The calls are words filed in the database; no cut-off is given here. Starred links: 1 amine or outer side, 2 acyl side, 3 side chain; linkers in the order of their positions; H or OH if unused. Non-standard residues stand in square brackets, D forms with d. Residues, ends and D or L forms follow the SMILES beside them. N(2,4-Cl2-phenethyl)Gly = O=C(O)CNCCc1ccc(Cl)cc1Cl; X1 = O=C(CN(CCC(c1ccccc1)c1ccccc1)[*:1])[*:2]
Experiments:
U2OS [1] = assay: Antiapoptotic activity against human U2OS cells assessed as inhibition of doxorubicin-induced cell death by flow cytometry; type: functional, cell-based
U-937 [2] = assay: Cytotoxicity against human U937 cells after 24 hrs by MTT assay; type: functional, cell-based
In short: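 U937 cells in RPMI 1640 with 10% FCS and 2 mM L-glutamine were seeded at 2.5 × 10³ or 4 × 10³ cells/well and settled for 24 h. Filter-sterilized compounds were added at final 1, 5 and 10 µM (polymer conjugate at 20, 50 and 100 µM drug equivalent) for 19 h. MTT was then added for a further 5 h, giving 24 h total exposure. Formazan was dissolved in DMSO and read at 570 nm; mean ± SE, n > 3.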

SAOS-2 [3] = assay: Inhibition of apoptosome activity in human Saos2 cells assessed as inhibition of caspase 3 at 5 uM after 24 hrs by fluorimetric DEVDase assay; type: functional; details: SAOS-2, 24 h
In short: (§1)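 Apoptosis was induced with doxorubicin in PBS (HeLa 2 µg/mL, 3 × 10⁵ cells/plate; U-2 OS 2.5 µg/mL, 3.5 × 10⁵ cells/plate) or with doxycycline 2 µg/mL (Saos-2, tet-ON Bax, 2 × 10⁵ cells/plate). Compound was added 30 min later at 5 µM, and cells were harvested at 24, 48 or 72 h. Lysis was by PIPES/KCl/EDTA/MgCl₂/DTT buffer with three freeze-thaw cycles. Protein was equalized by BCA, then 20 µM Ac-DEVD-afc was added in PBS with 10% glycerol, 0.1 mM EDTA and 2 mM DTT. Fluorescence was read at 37 °C (ex 400, em 508 nm) as ΔFU/min; mean ± SE, n > 3.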

SAOS-2 [4] = assay: Antiapoptotic activity against human Saos2 cells assessed as cell recovery at 5 uM after 24 hrs by flow cytometry; type: functional
U-937 [5] = assay: Antiapoptotic activity against human U937 cells assessed as inhibition of doxorubicin-induced cell death after 24 hrs by flow cytometry; type: functional, cell-based
U2OS [6] = assay: Inhibition of apoptosome activity in human U2OS cells assessed as inhibition of caspase 3 at 5 uM after 48 hrs by fluorimetric DEVDase assay; type: functional; in short: as §1
HeLa [7] = assay: Inhibition of apoptosome activity in human HeLa cells assessed as inhibition of caspase 3 at 5 uM after 48 hrs by fluorimetric DEVDase assay; type: functional; in short: as §1
HeLa [8] = assay: Antiapoptotic activity against human HeLa cells assessed as inhibition of doxorubicin-induced cell death after 24 hrs by flow cytometry; type: functional, cell-based
SAOS-2 [9] = assay: Antiapoptotic activity against human Saos2 cells assessed as inhibition of doxycyclin-induced cell death at 1 uM by flow cytometry; type: functional
U2OS [10] = assay: Antiapoptotic activity against human U2OS cells assessed as inhibition of doxorubicin-induced cell death after 24 hrs by flow cytometry; type: functional, cell-based
SAOS-2 [11] = assay: Inhibition of apoptosome activity in human Saos2 cells assessed as inhibition of caspase 3 after 24 hrs by fluorimetric DEVDase assay; type: functional, cell-based
A549 = assay: Antiapoptotic activity against human A549 cells assessed as inhibition of doxorubicin-induced cell death after 24 hrs by flow cytometry; type: functional, cell-based
SAOS-2 [12] = assay: Antiapoptotic activity against human Saos2 cells assessed as inhibition of doxycyclin-induced cell death after 24 hrs by flow cytometry; type: functional, cell-based

## CC(C)C[C@H](NC(=O)[C@H](C)NC(=O)[C@H](CCCCN)NC(=O)[C@@H](NC(=O)[C@@H](N)CS)[C@@H](C)O)C(=O)NCC(=O)N[C@@H](CS)C(=O)NCC(=O)NCC(=O)N[C@@H](Cc1ccc(O)cc1)C(=O)NCC(=O)N[C@@H](CCCNC(=N)N)C(=O)N[C@@H](CCCCN)C(=O)N[C@@H](CCCCN)C(=O)N[C@@H](CCCNC(=N)N)C(=O)N[C@@H](CCCNC(=N)N)C(=O)N[C@@H](CCC(N)=O)C(=O)N[C@@H](CCCNC(=N)N)C(=O)N[C@@H](CCCNC(=N)N)C(=O)N[C@@H](CCCNC(=N)N)C(=O)N(CCc1ccc(Cl)cc1Cl)CC(=O)N(CCC(c1ccccc1)c1ccccc1)CC(=O)N(CCc1ccc(Cl)cc1Cl)CC(N)=O (H-CTKALGCGGYGRKKRRQRRR[N(2,4-Cl2-phenethyl)Gly][X1][N(2,4-Cl2-phenethyl)Gly]-NH2)
U2OS [1]
  Activity: inactive
U-937 [2]
  Activity: Toxic

## COc1ccccc1CCN(CC(N)=O)C(=O)C1CC(=O)N(CCc2ccc(Cl)cc2Cl)CC(=O)N1CCC(c1ccccc1)c1ccccc1 (stereo unspecified)
SAOS-2 [3]
  inhibition at 5 µM: 1%
SAOS-2 [4]
  Activity: 41%

## NC(=O)CN(C(=O)C1CC(=O)N(CCc2ccc(Cl)cc2Cl)CC(=O)N1CCC(c1ccccc1)c1ccccc1)C1CC1 (stereo unspecified)
SAOS-2 [3]
  inhibition at 5 µM: 16%
SAOS-2 [4]
  Activity: 10%

## NC(=O)CN(CCc1ccc(Cl)cc1Cl)C(=O)C1CC(=O)N(CCc2ccc(Cl)cc2Cl)CC(=O)N1CCC(c1ccccc1)c1ccccc1 (stereo unspecified)
SAOS-2 [3]
  inhibition at 5 µM: 53%
U2OS [1]
  Activity: Active
U-937 [5]
  Activity: Active
U2OS [6]
  inhibition at 5 µM: 50%
HeLa [7]
  inhibition at 5 µM: 60%
HeLa [8]
  Activity: Active
SAOS-2 [9]
  inhibition at 1 µM: 60%
U2OS [10]
  Activity: Active
SAOS-2 [4]
  Activity: 50%
SAOS-2 [11]
  Activity: Active
A549
  Activity: Active
U-937 [2]
  Activity: Not toxic
SAOS-2 [12]
  Activity: Active

## CCCCN(CC(N)=O)C(=O)C1CC(=O)N(CCc2ccc(Cl)cc2Cl)CC(=O)N1CCC(c1ccccc1)c1ccccc1 (stereo unspecified)
SAOS-2 [3]
  inhibition at 5 µM: 45%
SAOS-2 [4]
  Activity: 2%

## CC[C@H](C)[C@H](NC(=O)[C@H](CCCCN)NC(=O)[C@@H](NC(=O)[C@H](CCC(N)=O)NC(=O)[C@@H](N)CCCNC(=N)N)[C@@H](C)CC)C(=O)N[C@@H](Cc1c[nH]c2ccccc12)C(=O)N[C@@H](Cc1ccccc1)C(=O)N[C@@H](CCC(N)=O)C(=O)N[C@@H](CC(N)=O)C(=O)N[C@@H](CCCNC(=N)N)C(=O)N[C@@H](CCCNC(=N)N)C(=O)N[C@@H](CCSC)C(=O)N[C@@H](CCCCN)C(=O)N[C@@H](Cc1c[nH]c2ccccc12)C(=O)N[C@@H](CCCCN)C(=O)N[C@@H](CCCCN)C(=O)NCC(=O)NCC(=O)N(CCc1ccc(Cl)cc1Cl)CC(=O)N(CCC(c1ccccc1)c1ccccc1)CC(=O)N(CCc1ccc(Cl)cc1Cl)CC(N)=O
U-937 [2]
  Activity: Toxic

## CC(=O)NCCN(CC(N)=O)C(=O)C1CC(=O)N(CCc2ccc(Cl)cc2Cl)CC(=O)N1CCC(c1ccccc1)c1ccccc1 (stereo unspecified)
SAOS-2 [3]
  inhibition at 5 µM: 21%
SAOS-2 [4]
  Activity: 12%

## NC(=O)CN(CCc1ccc(F)cc1)C(=O)C1CC(=O)N(CCc2ccc(Cl)cc2Cl)CC(=O)N1CCC(c1ccccc1)c1ccccc1 (stereo unspecified)
SAOS-2 [3]
  inhibition at 5 µM: 34%
SAOS-2 [4]
  Activity: 57%

## NC(=O)CN(CCc1ccccc1F)C(=O)C1CC(=O)N(CCc2ccc(Cl)cc2Cl)CC(=O)N1CCC(c1ccccc1)c1ccccc1 (stereo unspecified)
SAOS-2 [3]
  inhibition at 5 µM: 51%
SAOS-2 [4]
  Activity: 16%

## NC(=O)CN(CCc1ccc(Cl)cc1)C(=O)C1CC(=O)N(CCc2ccc(Cl)cc2Cl)CC(=O)N1CCC(c1ccccc1)c1ccccc1 (stereo unspecified)
SAOS-2 [3]
  inhibition at 5 µM: 2%
SAOS-2 [4]
  Activity: 23%

## NC(=O)CN(CC1CCCO1)C(=O)C1CC(=O)N(CCc2ccc(Cl)cc2Cl)CC(=O)N1CCC(c1ccccc1)c1ccccc1 (stereo unspecified)
SAOS-2 [4]
  Activity: 9%
